# The source made the active and inactive calls. The rule behind the calls is not given here.
# Biological target: Protein LANA1 (Human herpesvirus 8 type P (isolate GK18)) (UniProt Q9QR71)
# Assay: LANA–nucleosome binding inhibitors, dose response, orthogonal assay, biochemical, ELISA, dry powder samples (AID 588510)
# Details: GST-LANA 1-23 binding to nucleosomes, ELISA 450 nm; series mostly up to 50 µM
# How it was run: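 material = purified nucleosomes plus GST-LANA 1-23 peptide | amount = nucleosomes 1.5 µg per well | probe or stimulus = GST-LANA 1-23, 7.5 µg/mL | schedule = binding step 90 min, 4 °C | detection = ELISA absorbance at 450 nm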
# Chain of Protein LANA1 (Human herpesvirus 8 type P (isolate GK18)) (Q9QR71 whole entry, looked up): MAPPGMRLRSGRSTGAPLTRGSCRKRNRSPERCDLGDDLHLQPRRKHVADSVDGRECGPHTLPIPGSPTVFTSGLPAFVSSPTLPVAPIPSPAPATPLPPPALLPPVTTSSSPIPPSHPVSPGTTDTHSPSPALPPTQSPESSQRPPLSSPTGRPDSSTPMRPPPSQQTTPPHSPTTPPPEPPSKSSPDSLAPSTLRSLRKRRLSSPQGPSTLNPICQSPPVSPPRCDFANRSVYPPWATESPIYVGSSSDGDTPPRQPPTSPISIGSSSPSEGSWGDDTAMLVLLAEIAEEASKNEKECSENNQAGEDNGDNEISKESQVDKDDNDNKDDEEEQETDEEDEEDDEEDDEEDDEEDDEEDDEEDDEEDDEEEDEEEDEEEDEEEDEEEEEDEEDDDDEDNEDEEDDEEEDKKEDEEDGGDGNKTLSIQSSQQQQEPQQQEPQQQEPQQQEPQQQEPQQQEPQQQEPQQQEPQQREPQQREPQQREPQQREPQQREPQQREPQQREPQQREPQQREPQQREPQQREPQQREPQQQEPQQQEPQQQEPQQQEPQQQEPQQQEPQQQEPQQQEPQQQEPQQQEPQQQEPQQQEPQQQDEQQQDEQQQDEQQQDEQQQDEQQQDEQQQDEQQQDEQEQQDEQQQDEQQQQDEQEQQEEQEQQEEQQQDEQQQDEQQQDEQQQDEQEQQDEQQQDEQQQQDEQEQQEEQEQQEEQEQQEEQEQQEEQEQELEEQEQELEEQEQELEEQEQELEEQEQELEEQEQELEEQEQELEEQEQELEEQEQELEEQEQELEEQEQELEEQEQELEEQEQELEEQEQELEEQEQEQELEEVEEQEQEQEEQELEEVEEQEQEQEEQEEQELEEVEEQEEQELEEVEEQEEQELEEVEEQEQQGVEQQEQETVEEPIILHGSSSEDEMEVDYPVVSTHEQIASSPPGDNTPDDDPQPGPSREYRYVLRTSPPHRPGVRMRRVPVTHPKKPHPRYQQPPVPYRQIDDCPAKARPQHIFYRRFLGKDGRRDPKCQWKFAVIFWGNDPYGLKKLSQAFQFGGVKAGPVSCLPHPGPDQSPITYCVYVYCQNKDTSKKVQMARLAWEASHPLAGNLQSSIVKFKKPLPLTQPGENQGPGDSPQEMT
row,SMILES,outcome
1,Cc1cc(C)cc(NS(=O)(=O)c2ccc3c(c2)C(C)(C)C(=O)N3C)c1,inactive
2,CC1Cc2ccccc2N1C(=O)CSc1ncccn1 (stereo not drawn),inactive
3,O=S(=O)(Nc1cc(Cl)ccc1N1CCOCC1)c1ccccc1Cl,inactive
4,Clc1ccc(-c2nnc3sc(-c4ccc(Br)o4)nn23)cc1,inactive
5,COc1ccc(C2C=C(c3ccc(Br)cc3)Nc3nc(NS(C)(=O)=O)nn32)cc1 (stereo not drawn),inactive
6,Cc1ccc(Cl)cc1N1CCN(C(=O)C2CCN(S(C)(=O)=O)CC2)CC1,inactive
7,Cc1cc(C)c2nc(C(F)(F)F)nc(NCCCN3CCCC3=O)c2c1,inactive
8,CC(=O)Nc1ccc(-c2cn3ccsc3n2)cc1,inactive
9,Cc1cccc(N2C(=O)c3cccc4c(N(C)CCO)ccc(c34)C2=O)c1,inactive
10,CC(C)(C)C1(C)OC(=O)C(=Cc2ccc(OCC(=O)Nc3ccccc3)cc2)C(=O)O1 (stereo not drawn),inactive
11,COc1ccc2ccccc2c1C(O)c1nccn1C (stereo not drawn),inactive
12,O=C(CCCN1C(=O)c2cccc3cccc(c23)C1=O)N1CCN(c2ccccc2)CC1,inactive
13,CC(=O)Nc1cccc(N)c1,inactive

# From PubChem BioAssay AID588510 (Broad Institute, 2011)
